According to ChEMBL document CHEMBL1821604, “Anticancer activity and cDNA microarray studies of a (RS)-1,2,3,5-tetrahydro-4,1-benzoxazepine-3-yl]-6-chloro-9H-purine, and an acyclic (RS)-O,N-acetalic 6-chloro-7H-purine” (Eur J Med Chem, 2011):

Assays:
Type in all cases: functional
MCF7 [1] = test: Upregulation of HMGCS2 gene expression in human MCF7 cells at IC50 after 48 hrs by cDNA microarray technique relative to control
MCF7 [2] = test: Down regulation of PCDH20 gene expression in human MCF7 cells at IC50 after 48 hrs by cDNA microarray technique relative to control
HT-29 [3] = test: Down regulation of ETV1 gene expression in human HT-29 cells at IC50 after 48 hrs by cDNA microarray technique relative to control
Procedure, shortened: (§1)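 Cells (8 × 10⁶) were cultured in DMEM with 10% heat-inactivated FBS at 37 °C under 5% CO₂. They were exposed for 48 h to compound at its IC₅₀, with DMSO-treated parallel cultures as controls (final DMSO ≤0.1% v/v). Total RNA was isolated by trizol/chloroform phase separation, RNeasy column cleanup and on-column DNase, then quantified by OD260/OD280. Expression was profiled by cDNA microarray relative to control.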

MCF7 [4] = test: Down regulation of P53AIP1 gene expression in human MCF7 cells at IC50 after 48 hrs by cDNA microarray technique relative to control
MCF7 [5] = test: Down regulation of MGC42090 gene expression in human MCF7 cells at IC50 after 48 hrs by cDNA microarray technique relative to control
HT-29 [6] = test: Down regulation of FUT9 gene expression in human HT-29 cells at IC50 after 48 hrs by cDNA microarray technique relative to control; procedure, shortened: as §1
MCF7 [7] = test: Upregulation of NRTN gene expression in human MCF7 cells at IC50 after 48 hrs by cDNA microarray technique relative to control
MCF7 [8] = test: Upregulation of ADPN gene expression in human MCF7 cells at IC50 after 48 hrs by cDNA microarray technique relative to control
MCF7 [9] = test: Down regulation of DOK5 gene expression in human MCF7 cells at IC50 after 48 hrs by cDNA microarray technique relative to control; procedure, shortened: as §1
HT-29 [10] = test: Down regulation of AK5 gene expression in human HT-29 cells at IC50 after 48 hrs by cDNA microarray technique relative to control
Procedure, shortened: (§2)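 8 × 10⁶ cells exposed 48 h to compound at its IC50 concentration; total RNA isolated with trizol/chloroform and RNeasy columns including on-column DNase step; RNA quantified by OD 260/280; DMSO-treated cultures as control.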

HT-29 [11] = test: Down regulation of MGC35130 gene expression in human HT-29 cells at IC50 after 48 hrs by cDNA microarray technique relative to control
MCF7 [12] = test: Upregulation of LCN12 gene expression in human MCF7 cells at IC50 after 48 hrs by cDNA microarray technique relative to control
MCF7 [13] = test: Down regulation of THSD2 gene expression in human MCF7 cells at IC50 after 48 hrs by cDNA microarray technique relative to control
MCF7 [14] = test: Down regulation of ZNF189 gene expression in human MCF7 cells at IC50 after 48 hrs by cDNA microarray technique relative to control
MCF7 [15] = test: Down regulation of ENST00000295859 gene expression in human MCF7 cells at IC50 after 48 hrs by cDNA microarray technique relative to control; procedure, shortened: as §1
HT-29 [16] = test: Upregulation of HOXB8 gene expression in human HT-29 cells at IC50 after 48 hrs by cDNA microarray technique relative to control
MCF7 [17] = test: Down regulation of HLA-DOB gene expression in human MCF7 cells at IC50 after 48 hrs by cDNA microarray technique relative to control; procedure, shortened: as §1
HT-29 [18] = test: Down regulation of PARK2 gene expression in human HT-29 cells at IC50 after 48 hrs by cDNA microarray technique relative to control
MCF7 [19] = test: Down regulation of ZNF365 gene expression in human MCF7 cells at IC50 after 48 hrs by cDNA microarray technique relative to control
HT-29 [20] = test: Down regulation of BENE gene expression in human HT-29 cells at IC50 after 48 hrs by cDNA microarray technique relative to control; procedure, shortened: as §2
MCF7 [21] = test: Down regulation of LTBP2 gene expression in human MCF7 cells at IC50 after 48 hrs by cDNA microarray technique relative to control
HT-29 [22] = test: Down regulation of ORM1 gene expression in human HT-29 cells at IC50 after 48 hrs by cDNA microarray technique relative to control
MCF7 [23] = test: Down regulation of FBXL7 gene expression in human MCF7 cells at IC50 after 48 hrs by cDNA microarray technique relative to control; procedure, shortened: as §1
MCF7 [24] = test: Down regulation of ZNF354A gene expression in human MCF7 cells at IC50 after 48 hrs by cDNA microarray technique relative to control
HT-29 [25] = test: Down regulation of VPS18 gene expression in human HT-29 cells at IC50 after 48 hrs by cDNA microarray technique relative to control
HT-29 [26] = test: Down regulation of MGC2654 gene expression in human HT-29 cells at IC50 after 48 hrs by cDNA microarray technique relative to control
MCF7 [27] = test: Upregulation of RHOH gene expression in human MCF7 cells at IC50 after 48 hrs by cDNA microarray technique relative to control
MCF7 [28] = test: Upregulation of GALNT13 gene expression in human MCF7 cells at IC50 after 48 hrs by cDNA microarray technique relative to control
MCF7 [29] = test: Down regulation of PARP9 gene expression in human MCF7 cells at IC50 after 48 hrs by cDNA microarray technique relative to control
MCF7 [30] = test: Down regulation of C11orf8 gene expression in human MCF7 cells at IC50 after 48 hrs by cDNA microarray technique relative to control; procedure, shortened: as §2
MCF7 [31] = test: Upregulation of ZNF505 gene expression in human MCF7 cells at IC50 after 48 hrs by cDNA microarray technique relative to control
HT-29 [32] = test: Down regulation of HNRPAB gene expression in human HT-29 cells at IC50 after 48 hrs by cDNA microarray technique relative to control; procedure, shortened: as §1
HT-29 [33] = test: Down regulation of LMNB1 gene expression in human HT-29 cells at IC50 after 48 hrs by cDNA microarray technique relative to control; procedure, shortened: as §1
MCF7 [34] = test: Down regulation of C9orf125 gene expression in human MCF7 cells at IC50 after 48 hrs by cDNA microarray technique relative to control; procedure, shortened: as §2
HT-29 [35] = test: Down regulation of AQP3 gene expression in human HT-29 cells at IC50 after 48 hrs by cDNA microarray technique relative to control; procedure, shortened: as §2
MCF7 [36] = test: Upregulation of MYCN gene expression in human MCF7 cells at IC50 after 48 hrs by cDNA microarray technique relative to control
HT-29 [37] = test: Down regulation of CARHSP1 gene expression in human HT-29 cells at IC50 after 48 hrs by cDNA microarray technique relative to control; procedure, shortened: as §2
HT-29 [38] = test: Down regulation of PRKCABP gene expression in human HT-29 cells at IC50 after 48 hrs by cDNA microarray technique relative to control

## COC(CN(c1ccccc1CO)S(=O)(=O)c1ccccc1[N+](=O)[O-])n1cnc2ncnc(Cl)c21 (racemic)
MCF7 [1]
  fold change (FC): 2.39
MCF7 [2]
  fold change (FC): -2.01
HT-29 [3]
  fold change (FC): -2.63
MCF7 [4]
  fold change (FC): -2.4
MCF7 [5]
  fold change (FC): -2.03
HT-29 [6]
  fold change (FC): -2.25
MCF7 [7]
  fold change (FC): 4.22
MCF7 [8]
  fold change (FC): 2.37
MCF7 [9]
  fold change (FC): -2.11
HT-29 [10]
  fold change (FC): -3.52
HT-29 [11]
  fold change (FC): -2.05
MCF7 [12]
  fold change (FC): 2.24
MCF7 [13]
  fold change (FC): -2.28
MCF7 [14]
  fold change (FC): -2.17
MCF7 [15]
  fold change (FC): -2.27
HT-29 [16]
  fold change (FC): 2.11
MCF7 [17]
  fold change (FC): -2.26
HT-29 [18]
  fold change (FC): -2.96

## O=C(OCC1c2ccccc2-c2ccccc21)N1CC(n2cnc3c(Cl)ncnc32)OCc2ccccc21 (racemic)
MCF7 [19]
  fold change (FC): 2
HT-29 [20]
  fold change (FC): -2.14
MCF7 [21]
  fold change (FC): -3.28
HT-29 [22]
  fold change (FC): -2.19
MCF7 [23]
  fold change (FC): -2.86
MCF7 [24]
  fold change (FC): -2.05
HT-29 [25]
  fold change (FC): -2.04
HT-29 [26]
  fold change (FC): -2.02
MCF7 [27]
  fold change (FC): 2.2
MCF7 [28]
  fold change (FC): 3.23
MCF7 [29]
  fold change (FC): -3.23
MCF7 [30]
  fold change (FC): -2.88
MCF7 [31]
  fold change (FC): 5.62
HT-29 [32]
  fold change (FC): -2.45
HT-29 [33]
  fold change (FC): -3
MCF7 [34]
  fold change (FC): -3.38
HT-29 [35]
  fold change (FC): -2.53
MCF7 [36]
  fold change (FC): 2.98
HT-29 [37]
  fold change (FC): -2.12
HT-29 [38]
  fold change (FC): -2.13
